Results taken from paper PMC2364724 (Drug metabolism and disposition: the biological fate of …, 2007).
Values joined by “and” are separate entries in the source; they are usually repeats but may differ in a detail not shown here. Identical values can stand only once. Each block holds one compound with its values, some of them ahead of it.

Columns and labels:
[1] = tested on: pooled HIM; experiment: Phase I biotransformation of DB289 in pooled HIM; type: in vitro ADME, human; conditions: for Phase I metabolite detection (HPLC/UV): 10 μM DB289, pooled HIM 0.2 mg/ml, NADPH, up to 120 min
Procedure, shortened: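 Test compound (10 μM) with pooled HIM (0.2 mg/ml) in 100 mM phosphate pH 7.4, 3.3 mM MgCl2. Equilibrated 5 min at 37°C, then started with 1 mM NADPH. Aliquots taken at 0, 15, 30 and 120 min were quenched in ice-cold acetonitrile and analysed by HPLC/UV. Metabolites were assigned by retention time against synthetic standards. Controls omitted NADPH, microsomal protein or substrate.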

[2] = tested on: pooled HLM (human liver microsomes); conditions: M1 formation, 0.02 mg/ml protein, 3 min, ref Wang et al., 2006; cited from earlier work
[3] = Solubility in the incubation buffer; type: physicochemical; conditions: highest concentration tested 25 μM
[4] = tested on: HLM; conditions: panel of HLM; ref Wang et al., 2006; cited from earlier work
[5] = Enzyme kinetics of M1 formation; type: in vitro ADME, human; conditions: human
[6] = tested on: human intestinal microsomes (HIM); experiment: Enzyme kinetics of M1 formation; type: in vitro ADME; conditions: for KMapp(1): 5 min
[7] = six healthy men, p.o. 14C-DB289, single-dose escalation; ref C. Olson, Immtech Pharmaceuticals Inc., personal communication; cited from earlier work
[8] = tested on: purified CYP4A11; conditions: higher for CYP4A11; ref Powell et al., 1998; cited from earlier work
[9] = tested on: recombinant CYP2J2; conditions: ref Hashizume et al. (2002); cited from earlier work
[10] = tested on: P450 enzymes of pooled HIM (M1 formation from DB289); experiment: Chemical inhibition of M1 formation in pooled HIM; type: biochemical, human
[11] = biological target: T1, recombinant CYP4F3B (Homo sapiens, UniProt Q08477); experiment: Effect of α-NF on M1 formation by recombinant CYP4F3B; type: biochemical; conditions: 1 μM α-NF, 3 μM DB289, P > 0.05
T1 sequence (Q08477 1-520 isoform Q08477-2): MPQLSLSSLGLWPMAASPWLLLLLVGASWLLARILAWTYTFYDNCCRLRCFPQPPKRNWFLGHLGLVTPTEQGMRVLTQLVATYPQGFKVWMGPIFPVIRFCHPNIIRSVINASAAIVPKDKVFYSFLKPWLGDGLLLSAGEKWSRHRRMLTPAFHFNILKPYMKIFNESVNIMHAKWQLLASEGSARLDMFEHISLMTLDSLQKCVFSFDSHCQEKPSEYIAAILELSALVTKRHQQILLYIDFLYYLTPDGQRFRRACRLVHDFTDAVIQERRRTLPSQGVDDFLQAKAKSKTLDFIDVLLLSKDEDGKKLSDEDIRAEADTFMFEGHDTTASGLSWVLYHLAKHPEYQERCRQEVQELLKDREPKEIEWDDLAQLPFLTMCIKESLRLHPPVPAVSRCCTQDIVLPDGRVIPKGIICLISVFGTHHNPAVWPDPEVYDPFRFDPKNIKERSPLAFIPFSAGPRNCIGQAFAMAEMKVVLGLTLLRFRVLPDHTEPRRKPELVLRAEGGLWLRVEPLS

[12] = tested on: pooled HLM; experiment: Effect of α-NF on M1 formation by pooled HLM; type: biochemical, human; conditions: 1 μM α-NF, 3 μM DB289, P > 0.05
[13] = biological target: recombinant CYP3A4 (Homo sapiens, UniProt P08684); experiment: Effect of α-NF on M1 formation by recombinant CYP3A4; type: biochemical; conditions: recombinant CYP3A4 10 pmol/ml, 1 μM α-NF, 3 μM DB289, 15 min, P < 0.05
recombinant CYP3A4, sequence (P08684 whole entry): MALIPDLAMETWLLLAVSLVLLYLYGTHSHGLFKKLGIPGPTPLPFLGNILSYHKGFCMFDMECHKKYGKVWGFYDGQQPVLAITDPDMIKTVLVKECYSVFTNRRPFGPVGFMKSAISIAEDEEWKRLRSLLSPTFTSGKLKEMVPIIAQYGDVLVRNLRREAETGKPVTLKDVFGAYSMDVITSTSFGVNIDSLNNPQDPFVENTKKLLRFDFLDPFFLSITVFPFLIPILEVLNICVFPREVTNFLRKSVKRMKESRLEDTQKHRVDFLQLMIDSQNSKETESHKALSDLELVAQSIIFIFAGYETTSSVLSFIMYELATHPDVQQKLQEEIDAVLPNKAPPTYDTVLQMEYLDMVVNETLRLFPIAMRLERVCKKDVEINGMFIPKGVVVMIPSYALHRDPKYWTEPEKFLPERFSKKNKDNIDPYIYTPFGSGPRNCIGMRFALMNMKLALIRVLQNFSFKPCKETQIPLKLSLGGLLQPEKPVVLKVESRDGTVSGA

[14] = biological target: T2, recombinant CYP4F2 (Homo sapiens, UniProt P78329); experiment: Effect of α-NF on M1 formation by recombinant CYP4F2; type: biochemical; conditions: recombinant CYP4F2, 1 μM α-NF, 3 μM DB289, P > 0.05
T2 sequence (P78329 5-520): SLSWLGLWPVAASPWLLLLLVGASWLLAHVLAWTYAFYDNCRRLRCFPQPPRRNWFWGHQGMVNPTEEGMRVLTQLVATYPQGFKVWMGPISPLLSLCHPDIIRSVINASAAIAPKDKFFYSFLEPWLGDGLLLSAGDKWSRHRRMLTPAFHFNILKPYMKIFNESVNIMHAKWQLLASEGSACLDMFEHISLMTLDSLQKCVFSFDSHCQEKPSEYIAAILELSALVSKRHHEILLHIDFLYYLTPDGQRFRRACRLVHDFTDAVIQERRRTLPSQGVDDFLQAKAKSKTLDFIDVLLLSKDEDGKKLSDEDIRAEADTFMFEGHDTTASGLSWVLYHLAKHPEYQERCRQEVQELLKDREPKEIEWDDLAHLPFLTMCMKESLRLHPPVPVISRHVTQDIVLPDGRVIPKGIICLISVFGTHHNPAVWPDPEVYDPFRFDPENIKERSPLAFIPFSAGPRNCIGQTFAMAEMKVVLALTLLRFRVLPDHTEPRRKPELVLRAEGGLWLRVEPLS

[15] = biological target: T3, recombinant CYP2J2 (Homo sapiens, UniProt P51589); experiment: Effect of α-NF on M1 formation by recombinant CYP2J2; type: biochemical; conditions: recombinant CYP2J2 10 pmol/ml, 1 μM α-NF, 3 μM DB289, P < 0.05
T3 sequence (P51589 1-502): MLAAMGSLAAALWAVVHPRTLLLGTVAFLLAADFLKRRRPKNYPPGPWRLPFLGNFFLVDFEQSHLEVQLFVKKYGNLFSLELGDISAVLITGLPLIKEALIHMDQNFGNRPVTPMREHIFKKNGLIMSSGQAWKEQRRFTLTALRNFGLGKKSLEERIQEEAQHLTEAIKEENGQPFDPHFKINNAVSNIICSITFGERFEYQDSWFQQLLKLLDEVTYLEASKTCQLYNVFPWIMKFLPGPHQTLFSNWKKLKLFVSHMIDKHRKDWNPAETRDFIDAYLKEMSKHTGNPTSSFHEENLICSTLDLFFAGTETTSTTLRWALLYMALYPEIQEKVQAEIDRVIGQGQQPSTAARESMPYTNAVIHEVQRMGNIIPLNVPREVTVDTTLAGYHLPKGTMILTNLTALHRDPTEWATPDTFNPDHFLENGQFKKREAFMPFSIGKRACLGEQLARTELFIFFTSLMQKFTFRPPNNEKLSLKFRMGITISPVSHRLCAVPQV

[16] = M1 formation, HIM 3, 0.2 mg/ml protein
[17] = M1 formation, HIM 7, 0.2 mg/ml protein
[18] = M1 formation, HIM 30, 0.2 mg/ml protein
[19] = M1 formation, HIM 31, 0.2 mg/ml protein

Compound: CCCCC/C=C\C/C=C\C/C=C\C/C=C\CCCC(=O)O [arachidonic acid]
- Km of 20-HETE formation, CYP4A11 relative to CYP4F2 [8]: 10 fold

Compound: CC(C)(C)c1ccc(C(=O)CCCN2CCC(OC(c3ccccc3)c3ccccc3)CC2)cc1 [ebastine]
- Km [9]: 1.3 µM

Compound: CCCCCCCCCCCC(=O)O [lauric acid]
- inhibition of M1 formation ([10]; pooled HIM 0.2 mg/ml, 3 μM DB289, 5 min, inhibitor concentration as in Fig. 2A): lack of inhibition

Compound: O=c1cc(-c2ccccc2)oc2c1ccc1ccccc12 [α-NF, α-naphthoflavone]
- effect on M1 formation [11]: not significant
- effect on M1 formation [12]: not significant
- activation of M1 formation [13]: 120%
- activation of M1 formation ([10]; different lot of pooled HIM, 1 μM α-NF, 3 μM DB289, P < 0.05): 34%
- activation of M1 formation ([10]; pooled HIM, 3 μM DB289 (Fig. 2A)): 43%
- effect on M1 formation [14]: not significant
- activation of M1 formation [15]: 55%

Now from value to compound, other results behind:

- Phase I metabolite detection (HPLC/UV) [1]: not detected
Compound: N=C(N)c1ccc(-c2ccc(-c3ccc(C(=N)N)cc3)o2)cc1 [DB75, 2,5-bis(4-amidinophenyl) furan]

- solubility in the incubation buffer [3]: limited
- microsomal CLint ([5]; human intestinal microsomes (individual HIM 32), pH 7.4, CL′int(1), M1 formation, HIM 32, Vmax(1)/KMapp(1)): 730 µL/min/mg
- microsomal CLint ([5]; human intestinal microsomes (pooled and nine individual HIM), pH 7.4, total intrinsic clearance [CL′int(1) + CL′int(2)] of M1 formation, range, HIM): 10 to 730 µL/min/mg
- total intrinsic clearance of M1 formation by HIM relative to pooled HLM ([6]; HIM versus pooled HLM): at most 10%
- Vmax(1) ([6]; M1 formation, HIM 1, 0.2 mg/ml protein): 0.12 nmol/min/mg protein
- KMapp(1) ([6]; M1 formation, HIM 1, 0.2 mg/ml protein, biphasic): 0.8 µM
- Vmax(1) ([6]; M1 formation, HIM 2, 0.1 mg/ml protein): 0.42 nmol/min/mg protein
- KMapp(1) ([6]; M1 formation, HIM 2, 0.1 mg/ml protein, biphasic): 0.7 µM
- Vmax(1) [6, 16]: 0.24 nmol/min/mg protein
- KMapp(1) [6, 16]: 1.3 µM
- Vmax(1) [6, 17]: 0.89 nmol/min/mg protein
- KMapp(1) [6, 17]: 1.3 µM
- KMapp(1) ([6]; M1 formation, HIM 12, 0.2 mg/ml protein): 2.3 µM
- KMapp(1) ([6]; M1 formation, HIM 23A, 0.2 mg/ml protein, biphasic): 2.4 µM
- Vmax(1) [6, 18]: 0.19 nmol/min/mg protein
- KMapp(1) [6, 18]: 0.6 µM
- Vmax(1) [6, 19]: 0.02 nmol/min/mg protein
- KMapp(1) [6, 19]: 1.4 µM
- Vmax(1) ([6]; M1 formation, HIM 32, 0.1 mg/ml protein): 0.44 nmol/min/mg protein
- KMapp(1) ([6]; M1 formation, HIM 32, 0.1 mg/ml protein, 37°C): 0.6 µM
- KMapp(1), average ([6]; M1 formation, nine individual HIM): 1.3 µM
- Vmax(1) ([6]; M1 formation, pooled HIM, 0.2 mg/ml protein): 0.19 nmol/min/mg protein
- KMapp(1) ([6]; M1 formation, pooled HIM, 0.2 mg/ml protein, biphasic): 0.7 µM
Compound: CONC(=N)c1ccc(-c2ccc(-c3ccc(C(=N)NOC)cc3)o2)cc1 [DB289, 2,5-bis(4-amidinophenyl)furan-bis-O-methylamidoxime]
- KMapp(1) [2]: 0.5 µM
- variation in M1 formation rates [4]: 4 fold and ~ 4 fold
- coefficient of variation for Cmax [7]: approximately 50%
- coefficient of variation for area under the curve [7]: approximately 50%
- coefficient of variation for terminal half-life [7]: approximately 50%

- Phase I metabolite detection (HPLC/UV) [1]: identified
- fraction of M1 further metabolized ([1]; within the first 15 min of incubation, 10 μM DB289, pooled HIM): Less than 10%
Compound: CON=C(N)c1ccc(-c2ccc(-c3ccc(C(N)=NO)cc3)o2)cc1 [M1]

- Phase I metabolite detection (HPLC/UV) [1]: identified
Compound: NC(=NO)c1ccc(-c2ccc(-c3ccc(C(N)=NO)cc3)o2)cc1 [M2]

- Phase I metabolite detection (HPLC/UV) [1]: identified
Compound: CON=C(N)c1ccc(-c2ccc(-c3ccc(C(=N)N)cc3)o2)cc1 [M3]

- Phase I metabolite detection (HPLC/UV) [1]: not detected
Compound: N=C(N)c1ccc(-c2ccc(-c3ccc(C(N)=NO)cc3)o2)cc1 [M4]
